The source of these data is article PMC3082000 (Bioorganic & medicinal chemistry letters, 2010).

The term pEC50 denotes the EC50 on a negative log10 scale, so that one unit is a factor of ten.

pEC50: −log10 of the molar value. Where only a bound is given, the exact number is not on record here.

Data set [1] in a line: solubility. It counts as physicochemical.
The test system of data set [2] is TREx293-hM1 cells. Kind of data set: APP processing: M1-stimulated APPsα release, Western blot. In kind it is cell-based, human. Conditions: for APPsα release, in combination with low dose CCh: 2 μM with 100 nM CCh. In short, it runs like this: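 Stable human M1-overexpressing TREx293 cells, plated 2 days before use, were pretreated 15 min with 2 μM test compound or DMSO. Carbachol (100 nM or 10 μM) was then added, and medium was conditioned 1 h at 37°C. Endogenous APPsα in conditioned medium was detected by Western blot.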

For data set [3], the system named is M2-M5. Kind of data set: counter-screening against M2-M5. It counts as cell-based. Conditions: read-out: M2-M5 EC50; selectivity counter-screen. (Counterscreens check selectivity or assay interference.)
The conditions of data set [4]: cited from earlier work.
For data set [5], the target named is T1, M1 (Rattus norvegicus, UniProt P08482).
T1 sequence (P08482 1-460): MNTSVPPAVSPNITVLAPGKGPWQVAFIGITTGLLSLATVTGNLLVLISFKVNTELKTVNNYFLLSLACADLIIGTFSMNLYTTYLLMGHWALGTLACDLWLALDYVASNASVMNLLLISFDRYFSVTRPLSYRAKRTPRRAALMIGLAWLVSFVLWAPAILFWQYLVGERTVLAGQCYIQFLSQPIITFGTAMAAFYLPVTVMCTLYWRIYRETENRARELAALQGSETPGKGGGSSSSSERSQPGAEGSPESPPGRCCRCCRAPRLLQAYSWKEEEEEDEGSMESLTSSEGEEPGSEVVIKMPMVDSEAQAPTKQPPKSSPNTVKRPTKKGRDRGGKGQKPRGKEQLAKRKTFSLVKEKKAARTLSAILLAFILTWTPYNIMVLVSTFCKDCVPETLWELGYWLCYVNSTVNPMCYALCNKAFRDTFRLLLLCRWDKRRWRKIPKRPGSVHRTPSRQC
Conditions: cited from earlier work.

Data set [6] concerns the target T1, M1. The data set can be described thus: real-time cell-based calcium-mobilization assay, M1 PAM.
For data set [7], the system named is biogenic amines (D2, H-HT2B, etc…). Kind of data set: Lead Profile screen at Ricerca, radioligand binding.
Data set [8] deals with M1-M5. The data set can be described thus: Lead Profile screen at Ricerca, orthosteric binding.

For `Cc1cc(NC(=O)CS(=O)(=O)c2cn(Cc3cccc(Br)c3)c3ccccc23)no1` [13g], the solubility entry in data set [1] is recorded as “poor”.
For the compound `C[N+](C)(C)CCOC(N)=O` [carbachol, reference compound], the “soluble APP (APPsα)” value in data set [2] (100 nM) is “modest increase”; in data set [2] (10 μM), “significant increase”.
In the case of `Cc1cc(NC(=O)CS(=O)(=O)c2cn(Cc3ccccc3Cl)c3ccccc23)no1` [compound 7], in data set [3], the pEC50 was under 4.52.
On to `Cn1cc(-c2ccc(CN3C(=O)C(=O)c4ccccc43)c(F)c2)cn1` [compound 3], for which the brainAUC/plasmaAUC in data set [4] is on record as about 0.1. Moreover, the “efficacy (% ACh Max)” value in data set [5] was 60 % ACh Max.
Turning to `CCC(C)n1cc(-c2cccc(Cn3cc(S(=O)(=O)CC(=O)Nc4cc(C)on4)c4ccccc43)c2)cn1` (stereo not drawn) [14c], the “M1 EC50” value in data set [6] (average of at least three independent determinations) was “inactive”.
Take `Cc1cc(NC(=O)CS(=O)(=O)c2cn(Cc3cc(Br)ccc3F)c3ccccc23)no1` [15j, 2-((1-(5-bromo-2-fluorobenzyl)-1H-indol-3-yl)sulfonyl)-N-(5-methylisoxazol-3-yl)acetamide]: the negative-log EC50 (pEC50) in data set [3] is under 4.52. Also, the “APPsα release, in combination with low dose CCh” value in data set [2] (TREx293-hM1 cells, listed as ML169) is “potentiates the CCh-mediated non-amyloidogenic APPsα release to the same degree as 10 μM CCh”; in data set [2] (TREx293-hM1 cells, listed as VU04505652), “potentiates the CCh-mediated non-amyloidogenic APPsα release”. In addition, the “APPsα release, compound alone” value in data set [2] (2 μM, TREx293-hM1 cells) was “no effect”. In addition, in data set [7], the “selectivity versus the biogenic amines” value was “selective”. Also, the improvement in potency in data set [6] (relative to the non-fluorinated bromine analog) is recorded as about 3 fold. Also, the “orthosteric binding at M1-M5” value in data set [8] is reported as “no orthosteric binding”.
In the case of `Cc1cc(NC(=O)CS(=O)(=O)c2cn(Cc3cccc(-c4cn[nH]c4)c3)c3cc(F)cc(F)c23)no1` [15e], the pEC50 in data set [3] is under 4.52.
